Columns and labels:
[1] = Cmax was determine after peroral administration at 10 mpk in dog; type: ADME, organism-based, Canis lupus familiaris; set-up: dose 10 mpk, route oral; details: in vivo, po, 10 mg/kg
Summary of the method: (§1)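 Dogs dosed both intravenously (2 mg/kg) and orally (10 mg/kg). Cmax, half-life, plasma clearance (mL/min/kg) and oral bioavailability (%) were derived from plasma drug levels. The study was IACUC-approved.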

[2] = biological target: Human immunodeficiency virus type 1 protease (Human immunodeficiency virus 1, UniProt Q72874); experiment: Inhibitory activity against HIV-1 Protease
[3] = Plasma clearance after peroral administration at 10 mpk in dog; type: ADME, organism-based, Canis lupus familiaris; details: po, 10 mg/kg, read-out: Clp; summary of the method: as §1
Cytochrome P450 3A4 = Cytochrome P450 3A4 (Homo sapiens, UniProt P08684); experiment: Inhibition of human liver microsome Cytochrome P450 3A4
Chain of Cytochrome P450 3A4 (P08684 whole entry): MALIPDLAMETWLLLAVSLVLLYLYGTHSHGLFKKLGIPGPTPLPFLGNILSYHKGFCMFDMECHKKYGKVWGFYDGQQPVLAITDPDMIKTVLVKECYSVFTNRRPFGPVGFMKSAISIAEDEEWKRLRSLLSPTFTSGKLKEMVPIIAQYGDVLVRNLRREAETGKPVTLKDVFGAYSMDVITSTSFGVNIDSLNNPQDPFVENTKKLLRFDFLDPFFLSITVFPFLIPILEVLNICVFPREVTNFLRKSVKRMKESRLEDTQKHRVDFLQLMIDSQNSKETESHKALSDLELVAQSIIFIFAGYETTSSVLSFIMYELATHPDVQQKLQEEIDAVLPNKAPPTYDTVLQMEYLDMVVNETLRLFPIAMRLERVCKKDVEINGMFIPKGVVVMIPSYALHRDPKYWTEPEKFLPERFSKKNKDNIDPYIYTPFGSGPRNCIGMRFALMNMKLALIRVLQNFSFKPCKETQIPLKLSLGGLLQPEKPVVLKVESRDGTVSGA

Cytochrome P450 2D6 = Cytochrome P450 2D6 (Homo sapiens, UniProt P10635); experiment: Inhibition of human liver microsome Cytochrome P450 2D6; type: ADME, microsomes
Chain of Cytochrome P450 2D6 (P10635 whole entry): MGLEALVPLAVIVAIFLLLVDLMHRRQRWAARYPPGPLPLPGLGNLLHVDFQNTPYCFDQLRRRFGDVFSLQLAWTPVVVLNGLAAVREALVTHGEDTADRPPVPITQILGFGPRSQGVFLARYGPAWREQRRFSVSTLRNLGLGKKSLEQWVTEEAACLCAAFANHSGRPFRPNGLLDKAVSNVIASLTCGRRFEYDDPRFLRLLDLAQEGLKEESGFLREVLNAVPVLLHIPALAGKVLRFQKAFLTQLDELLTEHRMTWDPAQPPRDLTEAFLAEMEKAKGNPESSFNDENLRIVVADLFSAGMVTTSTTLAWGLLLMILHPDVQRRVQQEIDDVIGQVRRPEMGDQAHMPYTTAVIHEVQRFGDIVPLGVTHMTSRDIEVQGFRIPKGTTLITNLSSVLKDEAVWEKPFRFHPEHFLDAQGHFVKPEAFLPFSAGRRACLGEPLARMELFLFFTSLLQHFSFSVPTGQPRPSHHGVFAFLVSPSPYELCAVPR

MT4 [4] = experiment: Ability to inhibit spread of viral infection in MT-4 human T-lymphoidcell infected by PI-resistant HIV-1 (strain K-60C); type: functional; details: read-out: CIC95
Summary of the method: (§2)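 MT4 human T-lymphoid cells infected with HIV-1, either wild-type NL4-3 or engineered PI-resistant constructs (4X, K-60C, V-18C, Q-60C) carrying varied patterns of multiple PI resistance mutations; spread of infection in culture followed. Value is CIC95, the compound concentration inhibiting at least 95% of infectious viral spread relative to untreated virus control culture.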

Cytochrome P450 2C9 = Cytochrome P450 2C9 (Homo sapiens, UniProt P11712); experiment: Inhibition of human liver microsome Cytochrome P450 2C9; type: ADME, microsomes
Chain of Cytochrome P450 2C9 (P11712 whole entry): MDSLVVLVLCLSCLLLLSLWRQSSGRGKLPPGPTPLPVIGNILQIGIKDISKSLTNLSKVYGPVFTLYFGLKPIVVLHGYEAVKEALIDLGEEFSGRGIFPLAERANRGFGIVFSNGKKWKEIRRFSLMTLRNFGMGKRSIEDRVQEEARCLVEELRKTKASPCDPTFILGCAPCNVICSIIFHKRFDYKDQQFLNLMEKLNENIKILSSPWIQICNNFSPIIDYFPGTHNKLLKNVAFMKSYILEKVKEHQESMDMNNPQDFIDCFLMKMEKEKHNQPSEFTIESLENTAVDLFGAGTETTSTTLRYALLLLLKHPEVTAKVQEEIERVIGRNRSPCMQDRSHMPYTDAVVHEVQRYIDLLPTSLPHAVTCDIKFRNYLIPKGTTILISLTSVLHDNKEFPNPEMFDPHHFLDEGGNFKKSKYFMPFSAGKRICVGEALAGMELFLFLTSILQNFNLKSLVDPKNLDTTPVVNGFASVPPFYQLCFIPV

MT4 [5] = experiment: Ability to inhibit spread of viral infection in MT-4 human T-lymphoidcell infected by PI-resistant HIV-1 (strain V-18C); type: functional; details: read-out: CIC95; summary of the method: as §2
[6] = Oral bioavailability in dog (dose 10 mg/kg); type: ADME, organism-based, Canis lupus familiaris; details: in vivo; summary of the method: as §1
MT4 [7] = experiment: Ability to inhibit spread of viral infection in MT-4 human T-lymphoidcell infected by wild-type HIV-1(strain NL4-3); type: functional; details: read-out: CIC95; summary of the method: as §2
[8] = In vitro intrinsic clearance in human liver microsome; type: ADME; details: liver microsomes
Summary of the method: (§3)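 The compound was incubated with liver microsomes from rat, dog, rhesus and human. Metabolic stability was expressed as intrinsic clearance scaled to mL/min/kg.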

[9] = Half life period was determine after peroral administration at 10 mpk in dog; type: ADME, organism-based, Canis lupus familiaris; details: in vivo, po, 10 mg/kg; summary of the method: as §1
MT4 [10] = experiment: Ability to inhibit spread of viral infection in MT-4 human T-lymphoidcell infected by PI-resistant HIV-1 (strain Q-60C); type: functional; details: read-out: CIC95; summary of the method: as §2
MT4 [11] = experiment: Ability to inhibit spread of viral infection in MT-4 human T-lymphoidcell infected by PI-resistant HIV-1 (strain 4X Virus); type: functional; details: read-out: CIC95; summary of the method: as §2
[12] = Cmax was determine after peroral administration at 10 mpk in Rat; type: ADME, organism-based; set-up: dose 10 mpk, route oral; details: in vivo, po, 10 mg/kg
Summary of the method: (§4)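 Rats were dosed orally across 10–160 mg/kg (10, 20, 50, 160). The 10 mg/kg oral arm was paired with 5 mg/kg intravenous dosing. Cmax, AUC, half-life, plasma clearance (mL/min/kg) and bioavailability (%) were determined at each oral dose.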

Rhesus monkey [13] = experiment: Area under curve was determine after peroral administration at 10 mpk in Rhesus; type: ADME, organism-based, Macaca mulatta; details: in vivo, po, 10 mg/kg
Summary of the method: (§5)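 Rhesus monkeys were given 10 mg/kg orally and 2 mg/kg intravenously. Cmax, half-life, AUC, plasma clearance (mL/min/kg) and bioavailability (%) were taken from plasma concentration profiles.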

[14] = Half life period was determine after peroral administration at 10 mpk in Rat; type: ADME, organism-based; details: in vivo, po, 10 mg/kg; summary of the method: as §4
[15] = Cmax was determine after peroral administration at 20 mpk in Rat; type: ADME, organism-based; set-up: dose 20 mpk, route oral; details: in vivo, po, 20 mg/kg; summary of the method: as §4
[16] = Oral bioavailability after peroral administration at 160 mpk in Rat; type: ADME, organism-based; details: in vivo, 160 mg/kg; summary of the method: as §4
Rattus norvegicus [17] = experiment: Area under curve was determine after peroral administration at 10 mpk in Rat; type: ADME, organism-based; details: in vivo, po, 10 mg/kg; summary of the method: as §4
Rattus norvegicus [18] = experiment: Plasma clearance after peroral administration at 10 mpk in Rat; type: ADME, organism-based; details: in vivo, po, 10 mg/kg; summary of the method: as §4
[19] = Half life period was determine after peroral administration at 10 mpk in Rhesus; type: ADME, organism-based, Macaca mulatta; details: rhesus monkey, in vivo, po, 10 mg/kg; summary of the method: as §5
[20] = Cmax was determine after peroral administration at 10 mpk in Rhesus; type: ADME, organism-based, Macaca mulatta; set-up: dose 10 mpk, route oral; details: rhesus monkey, in vivo, po, 10 mg/kg; summary of the method: as §5
[21] = Intrinsic clearance in Rhesus liver microsome; type: ADME, Macaca mulatta; details: rhesus monkey, liver microsomes; summary of the method: as §3
[22] = Oral bioavailability after peroral administration at 20 mpk in Rat; type: ADME, organism-based; details: in vivo, 20 mg/kg; summary of the method: as §4
[23] = Cmax was determine after peroral administration at 50 mpk in Rat; type: ADME, organism-based; set-up: dose 50 mpk, route oral; details: in vivo, po, 50 mg/kg; summary of the method: as §4
[24] = Oral bioavailability after peroral administration at 50 mpk in Rat; type: ADME, organism-based; details: in vivo, 50 mg/kg; summary of the method: as §4
[25] = Intrinsic clearance in rat liver microsome; type: ADME; details: liver microsomes; summary of the method: as §3
[26] = Intrinsic clearance in dog liver microsome; type: ADME, Canis lupus familiaris; details: liver microsomes; summary of the method: as §3
[27] = Oral bioavailability after peroral administration at 10 mpk in Rat; type: ADME, organism-based; details: in vivo, 10 mg/kg; summary of the method: as §4
[28] = Oral bioavailability in Rhesus monkey (dose 10 mg/kg p.o.); type: ADME, organism-based, Macaca mulatta; details: in vivo; summary of the method: as §5
[29] = Area under curve was determine after peroral administration at 50 mpk in Rat; type: ADME, organism-based; details: in vivo, po, 50 mg/kg; summary of the method: as §4
[30] = Cmax was determine after peroral administration at 160 mpk in Rat; type: ADME, organism-based; set-up: dose 160 mpk, route oral; details: in vivo, po, 160 mg/kg; summary of the method: as §4
Rhesus monkey [31] = experiment: Plasma clearance after peroral administration at 10 mpk in Rhesus; type: ADME, organism-based, Macaca mulatta; details: in vivo, po, 10 mg/kg; summary of the method: as §5
[32] = Area under curve was determine after peroral administration at 20 mpk in Rat; type: ADME, organism-based; details: in vivo, po, 20 mg/kg; summary of the method: as §4
[33] = Area under curve was determine after peroral administration at 160 mpk in Rat; type: ADME, organism-based; details: in vivo, po, 160 mg/kg; summary of the method: as §4

`CC(C)(c1ncc(-c2cnccc2Cl)o1)N1CCN(C[C@@H](O)C[C@@H](Cc2ccccc2)C(=O)N[C@H]2c3ccccc3OC[C@H]2O)[C@H](C(=O)NCC(F)(F)F)C1` showed a Cmax [1] of 1000 nM, an IC50 [2] of 0.02 nM and a CL/F [3] of 19 mL/min/kg. For the same molecule, the IC50 (Cytochrome P450 3A4) was 40 nM, the IC50 (Cytochrome P450 2D6) was 4170 nM and the IC95 (MT4 [4]) was 16 nM. It also gave an IC50 (Cytochrome P450 2C9) of 21000 nM, an IC95 (MT4 [5]) of 31 nM and a bioavailability [6] of 8%. For the same molecule, the IC95 (MT4 [7]) was ≤ 8 nM, the CLint scaled [8] was 35 mL/min/kg and the half-life [9] was 1.53 h.
For `CC(C)(C)NC(=O)[C@@H]1CN(Cc2cccnc2)CCN1C[C@@H](O)C[C@@H](Cc1ccccc1)C(=O)N[C@H]1c2ccccc2C[C@H]1O`, the IC95 (MT4 [10]) was > 1000 nM, the IC95 (MT4 [4]) was > 1000 nM and the IC95 (MT4 [5]) was > 1000 nM. For the same molecule, the IC95 (MT4 [11]) was 400 nM and the IC95 (MT4 [7]) was 50 nM.
`O=C(N[C@H]1c2ccccc2OC[C@H]1O)[C@H](Cc1ccccc1)C[C@H](O)CN1CCN(Cc2ncc(-c3ccncc3)o2)C[C@H]1C(=O)NCC(F)(F)F` showed an IC50 [2] of 0.1 nM, an IC95 (MT4 [10]) of 250 nM and an IC95 (MT4 [4]) of 125 nM. The IC95 (MT4 [5]) was 125 nM, the IC95 (MT4 [11]) was 62 nM and the IC95 (MT4 [7]) was 23 nM.
Work on `O=C(N[C@H]1c2ccccc2OC[C@H]1O)[C@H](Cc1ccccc1)C[C@H](O)CN1CCN(Cc2ncc(-c3ccccn3)o2)C[C@H]1C(=O)NCC(F)(F)F` yielded an IC50 [2] of 0.13 nM, an IC95 (MT4 [10]) of 125 nM and an IC95 (MT4 [5]) of 125 nM. It also gave an IC95 (MT4 [11]) of 31 nM and an IC95 (MT4 [7]) of 23 nM.
For `COc1cncc(-c2cnc(C(C)(C)N3CCN(C[C@@H](O)C[C@@H](Cc4ccccc4)C(=O)N[C@H]4c5ccccc5OC[C@H]4O)[C@H](C(=O)NCC(F)(F)F)C3)o2)c1`, the Cmax [12] was 40 nM, the Cmax [1] was 4300 nM and the AUC (Rhesus monkey [13]) was 0.12 µM·h. The IC50 [2] was 0.02 nM, the half-life [14] was 0.433 h and the IC95 (MT4 [10]) was 31 nM. For the same molecule, the Cmax [15] was 370 nM, the bioavailability [16] was 47.2% and the AUC (Rattus norvegicus [17]) was 0.03 µM·h. The CL/F [3] was 18 mL/min/kg, the Clp (Rattus norvegicus [18]) was 104 mL/min/kg and the IC50 (Cytochrome P450 3A4) was 40 nM. For the same molecule, the IC50 (Cytochrome P450 2D6) was 8700 nM, the IC95 (MT4 [4]) was 15 nM and the half-life [19] was 1.22 h. The IC50 (Cytochrome P450 2C9) was 30000 nM, the Cmax [20] was 100 nM and the IC95 (MT4 [5]) was 15 nM. It also gave a bioavailability [6] of 30%, a CLint [21] of 120 mL/min/kg and a bioavailability [22] of 9.2%. The Cmax [23] was 3060 nM, the IC95 (MT4 [7]) was ≤ 8 nM and the bioavailability [24] was 40.5%. For the same molecule, the CLint scaled [8] was 13 mL/min/kg, the CLint [25] was 87 mL/min/kg and the CLint [26] was 67 mL/min/kg. For the same molecule, the bioavailability [27] was 1.5%, the bioavailability [28] was 2.2% and the AUC [29] was 4.02 µM·h. For the same molecule, the Cmax [30] was 6880 nM, the Clp (Rhesus monkey [31]) was 33 mL/min/kg and the AUC [32] was 0.38 µM·h. The AUC [33] was 15.7 µM·h and the half-life [9] was 1.02 h.
For `O=C(N[C@H]1c2ccccc2OC[C@H]1O)[C@H](Cc1ccccc1)C[C@H](O)CN1CCN(Cc2ccc(-c3ccccn3)o2)C[C@H]1C(=O)NCC(F)(F)F`, the IC50 [2] was 0.05 nM, the IC95 (MT4 [10]) was 15 nM and the IC95 (MT4 [4]) was 31 nM. For the same molecule, the IC95 (MT4 [5]) was 15 nM and the IC95 (MT4 [7]) was ≤ 8 nM.
In the case of `CC(C)(c1ncc(-c2cccnc2)o1)N1CCN(C[C@@H](O)C[C@@H](Cc2ccccc2)C(=O)N[C@H]2c3ccccc3OC[C@H]2O)[C@H](C(=O)NCC(F)(F)F)C1`, the Cmax [1] is reported as 3800 nM, the IC50 [2] is reported as 0.04 nM and the IC95 (MT4 [10]) is reported as 31 nM. The CL/F [3] was 21 mL/min/kg, the IC50 (Cytochrome P450 3A4) was 110 nM and the IC50 (Cytochrome P450 2D6) was 10500 nM. For the same molecule, the IC95 (MT4 [4]) was 31 nM, the IC50 (Cytochrome P450 2C9) was 33000 nM and the IC95 (MT4 [5]) was 125 nM. The bioavailability [6] was 10%, the IC95 (MT4 [7]) was ≤ 8 nM and the CLint scaled [8] was 27 mL/min/kg. For the same molecule, the half-life [9] was 1.57 h.
Work on `CC(C)(c1ncc(-c2ccccn2)o1)N1CCN(C[C@@H](O)C[C@@H](Cc2ccccc2)C(=O)N[C@H]2c3ccccc3OC[C@H]2O)[C@H](C(=O)NCC(F)(F)F)C1` yielded an IC50 [2] of 0.04 nM, an IC95 (MT4 [10]) of 15 nM and an IC50 (Cytochrome P450 3A4) of 5000 nM. For the same molecule, the IC50 (Cytochrome P450 2D6) was 22200 nM, the IC95 (MT4 [4]) was 31 nM and the IC50 (Cytochrome P450 2C9) was 28000 nM. For the same molecule, the IC95 (MT4 [5]) was 62 nM, the IC95 (MT4 [7]) was ≤ 8 nM and the CLint scaled [8] was 500 mL/min/kg.
`O=C(N[C@H]1c2ccccc2OC[C@H]1O)[C@H](Cc1ccccc1)C[C@H](O)CN1CCN(Cc2ncc(-c3cccnc3)o2)C[C@H]1C(=O)NCC(F)(F)F` showed an IC50 [2] of 0.14 nM, an IC95 (MT4 [10]) of 125 nM and an IC95 (MT4 [4]) of 125 nM. For the same molecule, the IC95 (MT4 [5]) was 250 nM, the IC95 (MT4 [11]) was 62 nM and the IC95 (MT4 [7]) was 27 nM.
